Among the data in PubChem BioAssay AID623937 (The Scripps Research Institute Molecular Screening Center, 2012) are fold reduction of Chi cutting values, retold here.

Several values for one entry are separate records, joined by “and”; a condition that tells them apart may be missing. Equal values may be shown once. Activity calls are given as the source filed them.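 The calls were made as follows: active = Chi band cutting by RecBCD reduced more than twofold versus the solvent-only control; inactive = reduction of twofold or less versus solvent-only control.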

Chain of RecBCD enzyme subunit RecC (Escherichia coli (strain K12)) + RecBCD enzyme subunit RecB (Escherichia coli (strain K12)) (P07648 whole entry, looked up): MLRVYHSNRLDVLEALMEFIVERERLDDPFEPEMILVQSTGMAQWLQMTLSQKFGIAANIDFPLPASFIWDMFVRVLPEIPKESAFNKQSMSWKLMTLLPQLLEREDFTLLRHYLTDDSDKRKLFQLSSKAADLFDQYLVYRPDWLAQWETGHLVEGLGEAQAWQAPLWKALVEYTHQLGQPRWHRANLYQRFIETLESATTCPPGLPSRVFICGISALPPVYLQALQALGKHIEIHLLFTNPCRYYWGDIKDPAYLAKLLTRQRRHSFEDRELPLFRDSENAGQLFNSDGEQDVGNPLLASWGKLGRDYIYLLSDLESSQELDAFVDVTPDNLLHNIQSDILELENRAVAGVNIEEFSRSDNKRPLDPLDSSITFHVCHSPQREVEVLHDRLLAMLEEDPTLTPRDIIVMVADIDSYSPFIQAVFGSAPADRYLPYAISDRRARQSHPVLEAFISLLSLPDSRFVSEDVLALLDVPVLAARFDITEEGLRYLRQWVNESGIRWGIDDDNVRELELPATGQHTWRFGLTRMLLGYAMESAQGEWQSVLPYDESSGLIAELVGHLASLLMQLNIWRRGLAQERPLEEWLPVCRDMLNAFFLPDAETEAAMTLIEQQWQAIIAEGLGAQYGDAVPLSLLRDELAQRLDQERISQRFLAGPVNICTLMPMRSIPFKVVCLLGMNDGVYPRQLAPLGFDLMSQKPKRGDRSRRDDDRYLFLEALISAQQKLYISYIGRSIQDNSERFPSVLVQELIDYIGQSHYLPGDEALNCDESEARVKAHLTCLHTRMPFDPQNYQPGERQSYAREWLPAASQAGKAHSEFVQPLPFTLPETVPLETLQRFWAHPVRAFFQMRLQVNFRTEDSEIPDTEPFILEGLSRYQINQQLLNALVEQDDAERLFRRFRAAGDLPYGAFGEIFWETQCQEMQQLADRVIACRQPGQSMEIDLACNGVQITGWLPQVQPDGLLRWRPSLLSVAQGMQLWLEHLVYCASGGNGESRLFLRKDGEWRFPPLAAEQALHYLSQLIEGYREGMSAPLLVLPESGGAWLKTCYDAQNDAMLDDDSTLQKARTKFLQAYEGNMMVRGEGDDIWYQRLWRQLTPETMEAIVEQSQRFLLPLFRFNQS
Chain of RecBCD enzyme subunit RecC (Escherichia coli (strain K12)) + RecBCD enzyme subunit RecB (Escherichia coli (strain K12)) (P08394 whole entry, looked up): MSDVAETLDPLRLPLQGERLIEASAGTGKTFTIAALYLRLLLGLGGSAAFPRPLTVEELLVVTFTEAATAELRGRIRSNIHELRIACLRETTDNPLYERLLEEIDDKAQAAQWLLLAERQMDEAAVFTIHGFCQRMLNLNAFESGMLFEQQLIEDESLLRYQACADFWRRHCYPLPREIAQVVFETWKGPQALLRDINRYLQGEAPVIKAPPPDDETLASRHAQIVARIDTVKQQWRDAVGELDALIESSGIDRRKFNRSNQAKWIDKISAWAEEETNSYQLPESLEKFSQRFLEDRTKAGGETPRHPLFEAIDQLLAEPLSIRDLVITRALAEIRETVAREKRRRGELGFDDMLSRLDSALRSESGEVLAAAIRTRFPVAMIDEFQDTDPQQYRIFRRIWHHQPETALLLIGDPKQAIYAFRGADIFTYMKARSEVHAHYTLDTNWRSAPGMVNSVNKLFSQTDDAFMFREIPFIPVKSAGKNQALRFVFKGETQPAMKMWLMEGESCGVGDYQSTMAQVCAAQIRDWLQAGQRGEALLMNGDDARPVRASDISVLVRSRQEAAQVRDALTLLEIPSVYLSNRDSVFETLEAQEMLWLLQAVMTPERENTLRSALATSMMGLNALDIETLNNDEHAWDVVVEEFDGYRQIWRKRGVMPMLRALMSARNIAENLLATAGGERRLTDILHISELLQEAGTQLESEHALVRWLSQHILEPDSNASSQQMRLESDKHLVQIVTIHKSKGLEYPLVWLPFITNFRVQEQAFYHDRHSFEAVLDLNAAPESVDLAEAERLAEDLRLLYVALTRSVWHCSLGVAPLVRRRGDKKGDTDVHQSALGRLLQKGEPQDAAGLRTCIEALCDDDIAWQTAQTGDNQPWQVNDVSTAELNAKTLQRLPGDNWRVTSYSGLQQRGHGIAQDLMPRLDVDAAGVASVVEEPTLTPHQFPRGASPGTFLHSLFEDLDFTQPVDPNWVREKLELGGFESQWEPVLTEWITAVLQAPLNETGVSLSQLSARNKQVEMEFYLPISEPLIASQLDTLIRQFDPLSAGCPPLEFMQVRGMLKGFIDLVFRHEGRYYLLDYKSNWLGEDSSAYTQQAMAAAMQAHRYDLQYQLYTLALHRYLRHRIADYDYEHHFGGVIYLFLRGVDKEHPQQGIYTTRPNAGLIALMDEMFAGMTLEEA

The target of the assay is RecBCD enzyme subunit RecC (Escherichia coli (strain K12)) + RecBCD enzyme subunit RecB (Escherichia coli (strain K12)) (UniProt P07648+P08394). Put plainly: inhibition of Chi-specific DNA cleavage by RecBCD – biochemical, radioactive gel readout, single concentration, counter-screen for AddAB inhibitor project, late-stage follow-up (AID 623937). The conditions noted are these: purified RecBCD, 32P DNA gel autoradiography, at 50 µM. In outline:
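assay system = purified E. coli RecBCD helicase-nuclease enzyme | input = RecBCD enzyme at 0.15 nM | medium = reaction mix containing 5 mM ATP | probe or stimulus = 0.1 nM labeled Chi+F linear DNA | times = enzyme reaction for 1 min at 37 °C | technique = Agarose gel of DNA products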
As to `CC(=O)Nc1ccc2nc(NC(=O)c3ccc([N+](=O)[O-])o3)sc2c1`, the fold reduction of Chi cutting is < 2 (inactive). Under `CCn1cc(C(=O)O)c(=O)c2cnc(N3CCNCC3)nc21` stands < 2 (inactive).

In the case of `CCn1cc(C(=O)O)c(=O)c2cnc(N3CCN(C(=S)Nc4ccc5c(c4)OCCO5)CC3)nc21`, the fold reduction of Chi cutting is above 2.

As to `O=C(NCc1cccnc1)c1ccc([N+](=O)[O-])o1`, the fold reduction of Chi cutting is < 2 (inactive).

Regarding `O=C(Nc1ccc(N2CCOCC2)cc1)c1ccc([N+](=O)[O-])o1`, the fold reduction of Chi cutting was < 2 (inactive). The result for `Cc1ccc2nc(/C(C#N)=C\c3ccc([N+](=O)[O-])o3)[nH]c2c1` reads above 2. Under `CCn1cc(C(=O)O)c(=O)c2cnc(N3CCN(C(=S)Nc4ccccc4Cl)CC3)nc21` stands above 2; under `O=C(Nc1ncccn1)c1ccc([N+](=O)[O-])o1`, above 2; under `CCn1cc(C(=O)O)c(=O)c2cnc(N3CCN(C(=S)Nc4ccc5c(c4)OCO5)CC3)nc21`, < 2 (inactive). Regarding `CCn1cc(C(=O)O)c(=O)c2cnc(N3CCN(C(=S)NC)CC3)nc21`, the fold reduction of Chi cutting was < 2 (inactive). The result for `N#Cc1c(NC(=O)c2cnccn2)sc2c1CCCC2` reads < 2 (inactive); that for `N#Cc1c(NC(=O)c2ccc([N+](=O)[O-])o2)sc2c1CCC2`, above 2. Regarding `CCn1cc(C(=O)O)c(=O)c2cnc(N3CCN(C(=S)NC4CC5CCC4C5)CC3)nc21` (stereo not drawn), the fold reduction of Chi cutting is above 2. Under `CCn1cc(C(=O)O)c(=O)c2cnc(N3CCN(C(=S)Nc4ccc(Cl)cc4)CC3)nc21` stands < 2 (inactive); under `N#Cc1c(NC(=O)c2ccccc2)sc2c1CCC2`, < 2 (inactive); under `CCn1cc(C(=O)O)c(=O)c2cnc(N3CCN(C(=S)Nc4ccccc4F)CC3)nc21`, < 2 (inactive). Regarding `CCn1cc(C(=O)O)c(=O)c2cnc(N3CCN(C(=S)Nc4ccccc4C(F)(F)F)CC3)nc21`, the fold reduction of Chi cutting is > 2 and < 2 (inactive).

Turning to `CC1CCc2c(sc(NC(=O)c3ccc([N+](=O)[O-])o3)c2N)C1` (stereo not drawn), the fold reduction of Chi cutting was above 2. The result for `CCn1cc(C(=O)O)c(=O)c2cnc(N3CCN(C(=S)NC(=O)c4ccco4)CC3)nc21` reads < 2 (inactive); that for `N#Cc1c(NC(=O)c2ccccc2C(=O)O)sc2c1CCCC2`, above 2. Under `CCn1cc(C(=O)O)c(=O)c2cnc(N3CCN(C(=S)NC(=O)c4cccnc4)CC3)nc21` stands < 2 (inactive); under `CCn1cc(C(=O)O)c(=O)c2cnc(N3CCN(C(=O)Nc4ccccc4)CC3)nc21`, above 2; under `CCn1cc(C(=O)O)c(=O)c2cnc(N3CCN(C(=S)Nc4ccc(F)cc4)CC3)nc21`, above 2.

In the case of `CCn1cc(C(=O)O)c(=O)c2cnc(N3CCN(C(=S)NC(=O)c4cccc(C)c4)CC3)nc21`, the fold reduction of Chi cutting is above 2.

For the compound `N#Cc1c(NC(=O)c2cccc(F)c2)sc2c1CCCC2`, the fold reduction of Chi cutting is above 2. The result for `Cc1sc(NC(=O)c2ccc(Br)o2)c(C#N)c1C` reads < 2 (inactive); that for `Cc1ccc(C(=O)Nc2sc3c(c2C#N)CCCCC3)o1`, < 2 (inactive); that for `C=CCNC(=S)N1CCN(c2ncc3c(=O)c(C(=O)O)cn(CC)c3n2)CC1`, < 2 (inactive). Under `CC1CCc2c(sc(NC(=O)c3ccc([N+](=O)[O-])o3)c2C#N)C1` (stereo not drawn) stands < 2 (inactive); under `N#Cc1c(NC(=O)c2ccc(-c3ccccc3[N+](=O)[O-])o2)sc2c1CCCC2`, < 2 (inactive); under `N#Cc1c(NC(=O)C2CC=CCC2C(=O)O)sc2c1CCC2` (stereo not drawn), < 2 (inactive). For `NC(=O)c1ccsc1NC(=O)COC(=O)c1ccc([N+](=O)[O-])o1`, the fold reduction of Chi cutting is < 2 (inactive). Turning to `C=CCn1c(Sc2ncc([N+](=O)[O-])s2)n[nH]c1=O`, the fold reduction of Chi cutting was < 2 (inactive).

For `CCn1cc(C(=O)O)c(=O)c2cnc(N3CCN(C(=S)NC(=O)c4ccccc4Cl)CC3)nc21`, the fold reduction of Chi cutting was < 2 (inactive).

For `CCn1cc(C(=O)O)c(=O)c2cnc(N3CCN(C(=S)Nc4ccccc4OC)CC3)nc21`, the fold reduction of Chi cutting is < 2 (inactive). As to `Cc1ccc(C(=O)Nc2sc3c(c2C#N)CCC3)o1`, the fold reduction of Chi cutting was < 2 (inactive). On to `N#Cc1c(NC(=O)c2ccc([N+](=O)[O-])o2)sc2c1CCCC2`, for which the fold reduction of Chi cutting was < 2 (inactive). Turning to `CCn1cc(C(=O)O)c(=O)c2cnc(N3CCN(C(=S)NC(C)c4ccccc4)CC3)nc21` (stereo not drawn), the fold reduction of Chi cutting was < 2 (inactive). As to `O=C(Nc1cccc(NC(=O)c2ccccc2Cl)c1)c1ccc([N+](=O)[O-])o1`, the fold reduction of Chi cutting is above 2. `Nc1c(NC(=O)c2ccc([N+](=O)[O-])o2)sc2c1CCCC2`: the fold reduction of Chi cutting is above 2. Under `CCn1cc(C(=O)O)c(=O)c2cnc(N3CCN(C(=S)NCc4ccccc4)CC3)nc21` stands < 2 (inactive). The result for `O=C(OCC(=O)c1cccs1)c1ccc([N+](=O)[O-])o1` reads < 2 (inactive); that for `CCn1cc(C(=O)O)c(=O)c2cnc(N3CCN(C(=S)Nc4ccccc4C)CC3)nc21`, < 2 (inactive); that for `CC1(C)Cc2c(sc(NC(=O)c3ccco3)c2C#N)CO1`, < 2 (inactive).

In the case of `N#Cc1c(NC(=O)c2ccco2)sc2c1CCC2`, the fold reduction of Chi cutting was < 2 (inactive). Under `CCn1cc(C(=O)O)c(=O)c2cnc(N3CCN(C(=S)Nc4cccc(C(F)(F)F)c4)CC3)nc21` stands < 2 (inactive); under `Cc1cccnc1NC(=O)c1ccc([N+](=O)[O-])o1`, < 2 (inactive); under `CCn1cc(C(=O)O)c(=O)c2cnc(N3CCN(C(=S)Nc4ccccc4)CC3)nc21`, above 2.
